ChEMBL document CHEMBL4818990, “Insight into the binding mode of HIF-2 agonists through molecular dynamic simulations and biological validation” (Eur J Med Chem, 2021)
The source made the active and inactive calls. The calls are words filed in the database; no cut-off is given here.

Experiments:
Homo sapiens = species: Homo sapiens; experiment: Agonist activity at HIF-2 (unknown origin) expressed in bacterial expression system assessed as change in melting temperature at 10 uM measured by thermal shift assay; conditions: filed as agonist
In short: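 HIF-2–ARNT protein complex (1.5M as printed) with 10 μM compound from DMSO stock, final DMSO 0.1%, in 20 mM Tris pH 8.0, 400 mM NaCl. Read on qPCR instrument with thermal-shift dye. Tm from derivative curve; ΔTm = compound Tm minus blank Tm. Four parallel replicates per compound.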

786-0 [1] = experiment: (§1) Agonist activity at HIF-2 in human 786-0-HRE-Luc cells assessed as increase in […] intensity measured after 24 hrs by luciferase reporter gene assay; format: cell-based; conditions: filed as agonist
In short: (§2)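 786-O cells stably transduced with lentiviral HRE-driven firefly luciferase (single clone), grown in RPMI-1640 + 10% FBS. Seeded, allowed to attach, then given compound in DMSO (2 and 20 μM, or a concentration series) for 24 h. Luminescence read with a firefly luciferase reagent; triplicate cultures, mean ± s.d.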

[2] = as §1; format: cell-based; conditions: 786-0, 24 h; in short: as §2
786-0 [3] = experiment: Cytotoxicity against human 786-0-HRE-Luc cells assessed as inhibition of cell proliferation at 1 uM measured after 24 hrs by CCK8 assay; format: cell-based; conditions: 786-0, 24 h
786-0 [4] = experiment: Agonist activity at HIF-2 in human 786-0-HRE-Luc cells assessed as increase in […] intensity at 6.6 to 20 uM measured after 24 hrs by luciferase reporter gene assay; format: cell-based; conditions: dose 6.6-20 µM; in short: as §2
786-0 [5] = experiment: Agonist activity at HIF-2 in human 786-0-HRE-Luc cells at 2 uM measured after 24 hrs by luciferase reporter gene assay; format: cell-based; conditions: filed as agonist; in short: as §2
786-0 [6] = experiment: Agonist activity at HIF-2 in human 786-0-HRE-Luc cells assessed as increase in […] intensity at 2.2 uM measured after 24 hrs by luciferase reporter gene assay relative to control; format: cell-based; conditions: filed as agonist; in short: as §2
786-0 [7] = experiment: Cytotoxicity against human 786-0-HRE-Luc cells assessed as inhibition of cell proliferation at 20 uM measured after 24 hrs by CCK8 assay; format: cell-based; conditions: 786-0, 24 h
786-0 [8] = experiment: Agonist activity at HIF-2 in human 786-0-HRE-Luc cells assessed as increase in […] intensity at 20 uM measured after 24 hrs by luciferase reporter gene assay relative to control; format: cell-based; conditions: filed as agonist; in short: as §2

| SMILES | ΔTm (Homo sapiens) [°C] | Activity (786-0 [1]) | other results |
| --- | --- | --- | --- |
| CN(C1=NS(=O)(=O)c2ccccc21)c1cc(C(F)(F)F)cc(C(F)(F)F)c1 | 0.27 |  |  |
| O=S1(=O)N=C(Oc2cc(C(F)(F)F)cc(C(F)(F)F)c2)c2ccccc21 | 0.06 |  |  |
| O=S1(=O)N=C(Nc2cc(Cl)cc(Cl)c2)c2ccccc21 | 2.08 | Dose-Dependent Effect |  |
| O=C1N=C(Nc2cc(C(F)(F)F)cc(C(F)(F)F)c2)c2ccccc21 | 0.03 |  |  |
| O=S1(=O)N=C(Nc2ccccc2)c2ccccc21 | 2 | Dose-Dependent Effect |  |
| O=S1(=O)N=C(Nc2cc(F)cc(F)c2)c2ccccc21 | 2.05 | Dose-Dependent Effect |  |
| O=S1(=O)N=C(Nc2cc(C(F)(F)F)cc(C(F)(F)F)c2)c2ccccc21 | 2.23 |  | EC50 [2]: 440 nM; Activity (786-0 [3]): Toxic; Activity (786-0 [4]): inactive; Activity (786-0 [5]): Active; fold change (FC) (786-0 [6]): 1.41 |

Continued, in another order:

| ΔTm (Homo sapiens) [°C] | SMILES | Activity (786-0 [1]) | other results |
| --- | --- | --- | --- |
| 1.93 | Cc1cc(C)cc(NC2=NS(=O)(=O)c3ccccc32)c1 | Dose-Dependent Effect |  |
| 2.52 | O=S1(=O)N=C(Nc2cc(Br)cc(Br)c2)c2ccccc21 | Dose-Dependent Effect | EC50 [2]: 1680 nM; Activity (786-0 [7]): Non-Toxic; fold change (FC) (786-0 [8]): 1.63 |
| 1.89 | COc1cc(NC2=NS(=O)(=O)c3ccccc32)cc(OC)c1 | Dose-Dependent Effect |  |
